According to ChEMBL document CHEMBL3739398, “Inhibition of Invasion in Pancreatic Cancer Cells by Conjugate of EPA with β(3,3)-Pip-OH via PI3K/Akt/NF-kB Pathway” (ACS Med Chem Lett, 2015):
Calls of active or inactive are those of the source. No cut-off for these calls is given here.

Legend:
[1] = Cytotoxicity against human PC3 cells by MTT assay; assay type: functional, cell-based; conditions: PC-3
[2] = Cytotoxicity against human HCT116 cells by MTT assay; assay type: functional, cell-based; conditions: HCT-116
[3] = Cytotoxicity against human PANC1 cells by MTT assay; assay type: functional, cell-based; conditions: PANC-1
[4] = Downregulation of MMP-2 expression in human PANC1 cells at 2 and 4 uM by western blot analysis; assay type: functional, cell-based; conditions: PANC-1
Summary of the method: (§1)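 PANC-1 seeded in six-well plates and treated with indicated compound concentrations; whole-cell lysates probed for target proteins by Western blotting.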

[5] = Effect on total mTOR expression in human PANC1 cells at 2 and 4 uM by western blot analysis; assay type: cell-based; conditions: panc-1; summary of the method: as §1
[6] = system: PANC-1; assay: Inhibition of colony formation in human PANC1 cells at 2 and 4 uM for 5 days by crystal violet staining based microscopic analysis; assay type: functional, cell-based
Summary of the method: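 PANC-1 seeded at 1 × 10^3 cells/well, treated with compound alongside DMSO for 5 days; crystal violet-stained colonies counted in random fields and imaged under inverted microscope (20×); three independent experiments.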

[7] = Upregulation of E-cadherin expression in human PANC1 cells at 2 and 4 uM by western blot analysis; assay type: functional, cell-based; conditions: PANC-1; summary of the method: as §1
[8] = system: PANC-1; assay: Inhibition of cell migration in human PANC1 cells at 2 and 4 microM after 48 hrs by wound healing assay; assay type: functional, cell-based
Summary of the method: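 Scratch wound made in PANC-1 monolayer; cells treated with compound at 2.0 and 4.0 μM, DMSO vehicle control; wound area photographed at 20× magnification at 0 h and after incubation; statistics from three independent experiments.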

[9] = system: PANC-1; assay: Antimetastatic activity in human PANC1 cells at 2 and 4 uM after 24 hrs by fluorescent gelatin degradation assay; assay type: functional, cell-based
Summary of the method: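 PANC-1 grown 24 h on coverslips coated with cross-linked FITC-conjugated gelatin in presence of compound; matrix degradation spots visualized by fluorescence and degraded area highlighted by image analysis.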

[10] = Downregulation of PI3K-p110 alpha expression in human PANC1 cells by western blot analysis; assay type: functional, cell-based; conditions: PANC-1; summary of the method: as §1
[11] = Upregulation of TIMP1 expression in human PANC1 cells by western blot analysis; assay type: functional, cell-based; conditions: PANC-1; summary of the method: as §1
[12] = system: PANC-1; assay: Inhibition of PI3K-mediated Akt phosphorylation at S473 residue in human PANC1 cells by western blot analysis; assay type: cell-based; summary of the method: as §1
[13] = Downregulation of PI3K-p85 alpha expression in human PANC1 cells by western blot analysis; assay type: functional, cell-based; conditions: PANC-1; summary of the method: as §1
[14] = system: PANC-1; assay: Inhibition of cell invasion in human PANC1 cells by 3D invasion assay in presence of neutralized collagen; assay type: functional, cell-based
Summary of the method: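 PANC-1 mixed with neutralized collagen, spotted centrally in wells and solidified as a cell-collagen hemisphere; fresh medium with or without compound added; invasion beyond the original collagen boundary scored against DMSO-treated cells.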

[15] = system: PANC-1; assay: Inhibition of PI3K-mediated mTOR phosphorylation in human PANC1 cells at 2 and 4 uM by western blot analysis; assay type: cell-based; summary of the method: as §1
[16] = Downregulation of NF-kappaB expression in human PANC1 cells by western blot analysis; assay type: functional, cell-based; conditions: PANC-1; summary of the method: as §1
[17] = Downregulation of S6K expression in human PANC1 cells at 2 and 4 uM by western blot analysis; assay type: functional, cell-based; conditions: PANC-1; summary of the method: as §1
[18] = Downregulation of MMP-9 expression in human PANC1 cells at 2 and 4 uM by western blot analysis; assay type: functional, cell-based; conditions: PANC-1; summary of the method: as §1
[19] = system: PANC-1; assay: Inhibition of cell invasion in human PANC1 cells at 2 and 4 uM for 24 hrs by matrigel invasion assay; assay type: functional, cell-based
Summary of the method: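 Boyden chamber matrigel invasion: PANC-1 treated 24 h with compound (2.0 and 4.0 μM); invaded cells counted in five random fields per group under inverted microscope (20×); three independent experiments, p < 0.05.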

Row | Compound | IC50 [1] [µM] | IC50 [2] [µM] | IC50 [3] [µM] | also measured
1 | CCC(/C=C/C(=O)N1CCC[C@H]1C(=O)OC)=C\c1ccc2c(c1)OCO2 | 16 | 49.8 | 42.2 | 
2 | CCCCC(=O)NC1(CC(=O)NNc2ccccc2)CCN(C(=O)/C=C/C(=C/c2ccc3c(c2)OCO3)CC)CC1 | 15 | > 100 | 4 | inhibition [4]: Active; Activity [5]: Non-toxic; inhibition [6]: Active; Activity [7]: Active; inhibition [8]: Active; inhibition [9]: Active; inhibition [10]: Dose-dependent effect; Activity [11]: Dose-dependent effect; inhibition [12]: Dose-dependent effect; inhibition [13]: Dose-dependent effect; inhibition [14]: Dose-dependent effect; inhibition [15]: Active; inhibition [16]: Dose-dependent effect; inhibition [17]: Active; inhibition [18]: Active; inhibition [19]: Active
3 | CCC(/C=C/C(=O)N[C@@H](C)C(=O)OC)=C\c1ccc2c(c1)OCO2 | 43.5 | 47.1 | 6.7 | 
4 | CCC(/C=C/C(=O)NC1(CC(=O)OC)CCCCC1)=C\c1ccc2c(c1)OCO2 | 20 | > 100 | > 100 | 
5 | CCC(/C=C/C(=O)O)=C\c1ccc2c(c1)OCO2 | > 100 | > 100 | > 100 | 
6 | CCC(/C=C/C(=O)N[C@@H](Cc1ccccc1)C(=O)OC)=C\c1ccc2c(c1)OCO2 | 41.9 | 48.3 | > 100 | 
7 | CCC(/C=C/C(=O)NCC1(CC(=O)OC)CCCCC1)=C\c1ccc2c(c1)OCO2 | 45.2 | 47.6 | 10 | 
